Screens: PubChem, The Scripps Research Institute Molecular Screening Center
NPY1 pot ag = potentiates or activates human NPY-Y1 receptor. hit rate 0.37% among 220,000. NPY-Y1 expressing cells, potentiator/agonist activation. activation, % at 3.6 µM. P25929. AID 1304; in the data active means activation above about 33%, passing the limit was not always enough;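 further: cells stimulated with NPY at EC10 then isoproterenol at EC100; 0% = low agonist plus stimulus and 100% = saturating agonist plus stimulus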
Target sequence (P25929 whole entry, looked up): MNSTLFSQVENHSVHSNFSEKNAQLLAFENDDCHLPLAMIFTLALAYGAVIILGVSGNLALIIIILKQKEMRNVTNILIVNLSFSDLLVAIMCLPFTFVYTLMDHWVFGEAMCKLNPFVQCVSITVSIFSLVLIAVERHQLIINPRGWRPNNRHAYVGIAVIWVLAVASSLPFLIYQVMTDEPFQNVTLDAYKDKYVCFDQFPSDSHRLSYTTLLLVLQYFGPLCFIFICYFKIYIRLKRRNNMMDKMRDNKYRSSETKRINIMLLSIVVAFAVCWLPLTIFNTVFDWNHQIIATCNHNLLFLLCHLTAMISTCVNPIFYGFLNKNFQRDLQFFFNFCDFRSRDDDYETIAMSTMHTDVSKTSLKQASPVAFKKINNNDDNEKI
NPY-Y2 PAM-ag = potentiators or agonists of human neuropeptide Y receptor Y2; P49146; cells expressing NPY-Y2, potentiator/agonist read-out; activation, % at 3.6 µM; hit rate 0.45% among 220,000; in the data active means activation above about 27%;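 further: cells stimulated with NPY near EC25 plus isoproterenol at EC100; 0% = vehicle plus submaximal agonist and 100% = vehicle plus saturating agonist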
NPY Y1 blocker = NPY-Y1 (human) receptor antagonism. HEK293-CNG Y1 cells, membrane potential fluorescence; NPY at EC95, then isoproterenol. inhibition, % at 3.6 µM. hit rate 1% among 200,000. AID 1040;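 active means inhibition above the campaign mean inhibition of all tested compounds plus 3 SD, cut at about 20% in these data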;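 further: 0% = DMSO wells given NPY plus isoproterenol and 100% = isoproterenol alone without NPY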
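material = HEK293 cells with Y1 receptor plus CNG channel | also added = NPY 25 nM then isoproterenol 1 µM plus Ro 20-1724 25 µM | schedule = dye 3 h, compound 60 min room temperature, stimulation 45 min | measured by = membrane potential fluorescence | benchmarks = high control isoproterenol alone, low control NPY with isoproterenol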
NPY-Y2 antag = blocks the human neuropeptide Y Y2 receptor; P49146; NPY-Y2 expressing cells, antagonist mode; inhibition, % at 2.7 µM; hit rate 0.99% among 140,000; AID 793; in the data active means inhibition above about 17%;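 further: 0% = vehicle with agonist challenge and 100% = reference antagonist with challenge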
NPY-Y2 pot conf = confirmation of human NPY-Y2 receptor potentiators or agonists. cell-based NPY-Y2 potentiator/agonist assay. activation, % at 3.6 µM. hit rate 20% among 450. shares compounds with NPY-Y2 PAM-ag; in the data active means activation above about 33%
NPY-Y1 counter = counter-screen for NPY-Y2 potentiators or agonists: NPY-Y1 potentiators or agonists. activation, % at 3.6 µM. shares compounds with NPY-Y2 PAM-ag. Y1 HEK293-CNG cells, membrane potential fluorescence. hit rate 20% among 450. AID 1651; in the data active means activation above about 45%;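 further: cells stimulated with submaximal NPY then isoproterenol with phosphodiesterase inhibitor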
NPY-Y1 agonist 2 = human NPY-Y1 agonism as NPY-Y2 potentiator counter-screen; activation, % at 3.6 µM; HEK293 Y1-CNGC, membrane potential fluorescence; shares compounds with NPY-Y2 PAM-ag; AID 1702; hit rate 37% among 450;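 active means activation above the mean of DMSO-only control wells plus 3 SD, cut at about 18% in these data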;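 further: cells stimulated with 1 µM isoproterenol plus the PDE inhibitor Ro 20-1724; 0% = isoproterenol with DMSO and no NPY and 100% = 40 nM NPY; Y1 agonists lower the membrane potential dye signal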
CNGC inhibitor = counter-screen for NPY-Y2 potentiators: inhibitors of CNG channel activity; inhibition, % at 3.6 µM; hit rate 32% among 450; HEK293-CNG parental, isoproterenol cAMP, membrane potential fluorescence; AID 1703; shares compounds with NPY-Y2 PAM-ag;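 active means inhibition above the control-well mean plus 3 SD of those wells, cut at about 22% in these data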;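 further: 0% = DMSO with isoproterenol and 100% = DMSO without isoproterenol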
NPY-Y2 ag 2 = counter-screen for NPY-Y2 potentiators: agonists of human NPY-Y2. shares compounds with NPY-Y2 PAM-ag. HEK293 Y2/CNGC cells, membrane potential fluorescence, agonist mode. activation, % at 3.6 µM. hit rate 56% among 450. AID 1710;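 active means activation above the mean of solvent-only control wells plus 3 SD, cut at about 10% in these data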;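 further: cells stimulated by isoproterenol with no NPY added so direct agonism is tested; 0% = DMSO with isoproterenol alone and 100% = NPY at EC100 plus isoproterenol; agonism lowers probe fluorescence through less cAMP and CNG channel opening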
* marks the source's active call; other numbers are inactive results; · = no result shown. In the library only some 1.9% were active in any assay of this set; here they are far more common.

SMILES	NPY1 pot ag	NPY-Y2 PAM-ag	NPY Y1 blocker	NPY-Y2 antag	NPY-Y2 pot conf	NPY-Y1 counter	NPY-Y1 agonist 2	CNGC inhibitor	NPY-Y2 ag 2
CC(Oc1cc(Cl)ccc1Cl)C(=O)N/N=C\c1ccnn1C (stereo not given)	-1	27*	-3	2	-3	-5	-2	-4	6
S=C(Sc1ccc(Cl)cc1)Sc1ccc(Cl)cc1	32	-7	·	·	·	·	·	·	·
C#CCSc1nc(N)c2c(n1)OC(N)=C(C#N)C2c1cccnc1 (stereo not given)	4	58*	-4	·	21	25	16	-4	6
Cc1[nH]c2ccccc2c1C(Nc1nccs1)c1ccncc1 (stereo not given)	-8	27*	6	1	-5	3	-11	-4	-8
COC(=O)COc1ccc(S(=O)(=O)N2CCN(c3ccccc3)CC2)cc1	28	30*	-9	·	15	16	-4	-4	-1
O=C(/C=C/c1ccc(Cl)cc1)NC(=S)Nc1ccc(NC(=O)c2ccco2)cc1	1	-9	-10	0	·	·	·	·	·
O=c1[nH]c(/C=C\c2cccnc2)c([N+](=O)[O-])c(=O)[nH]1	26	37*	-12	·	25	37	39*	27*	31*
Oc1ccc(Cl)cc1-c1cc(-c2ccco2)[nH]n1	41	29*	-7	-6	26	38	33*	24*	31*
CC(=O)N1CCC(N(CCN2CCOCC2)C(=S)Nc2ccccc2C)CC1	6	2	1	4	·	·	·	·	·
Cc1cccc(NC(=O)c2cc(N3CCOCC3)nc3ccccc23)c1	-69	-14	16	4	·	·	·	·	·
Cn1ccnc1SCC(=O)c1cc2ccccc2o1	-12	4	0	3	·	·	·	·	·
Nc1c(-c2ccccc2)c(CSc2nc3ccccc3[nH]2)nn1-c1ccc(Cl)cc1	13	29*	3	2	33	29	17	21	33*
COC(=O)c1ccc(COc2ccc(C)cc2[N+](=O)[O-])o1	20	56*	·	·	6	-10	-15	-10	6
Clc1ccc(OCc2nnc(SCc3nc4ccccc4[nH]3)n2Cc2ccco2)cc1	41	40*	-8	1	6	-1	-5	10	14*
O=C(CSc1ccc2ccccc2c1)Nc1ccc(S(=O)(=O)Nc2nccs2)cc1	9	11	-1	3	·	·	·	·	·
O=C1COc2ccc(C(=O)COC(=O)c3cc(S(=O)(=O)NCc4ccccc4)ccc3O)cc2N1	12	98*	·	·	-8	-9	-16	2	5
COc1ccc(C)cc1NC(=O)c1ccccc1NS(=O)(=O)c1ccc(Cl)s1	-2	58*	7	·	-6	-46	-30	-23	-11
O=C(c1cc(COc2c(F)cccc2F)on1)N1CCC(c2ccncc2)CC1	-11	36*	-7	·	1	-38	-14	-7	4
O=[N+]([O-])c1ccccc1-c1cc(-c2cc(Cl)ccc2O)n[nH]1	36	31*	-9	-8	50*	59*	52*	54*	60*
CN1CCN(NC(=O)c2ccc(Br)s2)CC1	-12	12	·	·	·	·	·	·	·
NNC(=O)c1ccc(COCC(F)(F)F)cc1	-8	-14	·	·	·	·	·	·	·
COC(=O)CNC(c1ccccc1)c1cc(Br)ccc1NC(=O)OCc1ccccc1 (stereo not given)	-12	-24	14	10	·	·	·	·	·
CCC(=O)Nc1cccc(NC(=S)NC(=O)c2ccccc2C)c1	-8	-6	0	·	·	·	·	·	·
Cc1nc(N2CCOCC2)c2c(C)c(C(=O)Nc3ccccc3Cl)sc2n1	-19	-10	6	·	·	·	·	·	·
